Experimental data from ChEMBL document CHEMBL4229376, “Optimization of the pharmacokinetic properties of potent anti-trypanosomal triazine derivatives” (Eur J Med Chem, 2018).

Tests used:
Leishmania infantum = assay: Antileishmanial activity against Leishmania infantum MHOM/MA (BE)/67 amastigotes infected in primary peritoneal mouse macrophages after 120 hrs by giemsa staining-based microscopic analysis; type: functional, organism-based; settings: MHOM/MA (BE)/67, 120 h
[1] = Cytotoxicity against human MRC5 SV2 cells after 72 hrs by resazurin dye-based fluorimetric analysis; type: cell-based; settings: MRC-5 SV2, 72 h
Plasmodium falciparum = assay: Antiplasmodial activity against chloroquine-resistant Plasmodium falciparum K1 infected in human erythrocytes after 72 hrs by Malstat reagent-based spectrophotometric analysis; type: functional, organism-based; settings: K1, 72 h
Peritoneal macrophage = assay: Cytotoxicity against mouse primary peritoneal macrophages after 72 hrs by resazurin dye-based fluorimetric analysis; type: cell-based
[2] = tested on: Trypanosoma brucei brucei; assay: Antitrypanosomal activity against suramin-sensitive Trypanosoma brucei brucei Squib 427 after 72 hrs by resazurin dye-based fluorimetric analysis; type: functional, organism-based; settings: Squib 427, 72 h
Trypanosoma cruzi = assay: Antitrypanosomal activity against nifurtimox-sensitive Trypanosoma cruzi Tulahuen CL2 infected in human MRC5 SV2 cells assessed as reduction in parasite burden after 168 hrs by CPRG and Nonidet based spectrophotometric analysis; type: functional, organism-based; settings: Tulahuen CL2, MRC-5 SV2, 168 h
[3] = Drug metabolism in mouse liver microsomes assessed as UGT mediated compound […] by measuring parent compound remaining at 5 uM after 30 mins in presence of UDPGA by UPLC/MS/ESI analysis; type: ADME; settings: 0.5 h
Procedure, shortened: (§1)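 Metabolic stability was run with mouse liver microsomal fraction (S9) and read as percent parent compound remaining over incubation time. Diclofenac served as the reference compound.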

[4] = Drug metabolism in mouse liver microsomes assessed as UGT mediated compound […] by measuring parent compound remaining at 5 uM after 15 mins in presence of UDPGA by UPLC/MS/ESI analysis; type: ADME; settings: 0.25 h; procedure, shortened: as §1
[5] = Drug metabolism in mouse liver microsomes assessed as UGT mediated compound […] by measuring parent compound remaining at 5 uM after 60 mins in presence of UDPGA by UPLC/MS/ESI analysis; type: ADME; settings: 1 h; procedure, shortened: as §1
[6] = Drug metabolism in mouse liver microsomes assessed as CYP450 mediated compound […] by measuring parent compound remaining at 5 uM after 15 mins in presence of NADPH by UPLC/MS/ESI analysis; type: ADME; settings: read-out: Stability
[7] = Drug metabolism in human plasma assessed as parent compound remaining after 60 mins by UPLC/MS/ESI analysis; type: ADME, cell-free; settings: read-out: Stability
[8] = Drug metabolism in human liver microsomes assessed as CYP450 mediated compound […] by measuring parent compound remaining at 5 uM after 15 mins in presence of NADPH by UPLC/MS/ESI analysis; type: ADME; settings: read-out: Stability
[9] = Drug metabolism in human plasma assessed as parent compound remaining after 30 mins by UPLC/MS/ESI analysis; type: ADME, cell-free
[10] = Drug metabolism in human liver microsomes assessed as CYP450 mediated compound […] by measuring parent compound remaining at 5 uM after 60 mins in presence of NADPH by UPLC/MS/ESI analysis; type: ADME; settings: read-out: Stability
[11] = Drug metabolism in human liver microsomes assessed as UGT mediated compound […] by measuring parent compound remaining at 5 uM after 60 mins in presence of UDPGA by UPLC/MS/ESI analysis; type: ADME; settings: read-out: Stability
[12] = Drug metabolism in human plasma assessed as parent compound remaining after 1440 mins by UPLC/MS/ESI analysis; type: ADME, cell-free; settings: read-out: Stability
Procedure, shortened: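 Compound incubated in human plasma for 24 h at 37 °C, and the fraction of parent compound remaining was determined.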

[13] = Drug metabolism in human plasma assessed as parent compound remaining after 15 mins by UPLC/MS/ESI analysis; type: ADME, cell-free
[14] = Drug metabolism in mouse liver microsomes assessed as CYP450 mediated compound […] by measuring parent compound remaining at 5 uM after 60 mins in presence of NADPH by UPLC/MS/ESI analysis; type: ADME; settings: read-out: Stability
[15] = Drug metabolism in human liver microsomes assessed as UGT mediated compound […] by measuring parent compound remaining at 5 uM after 15 mins in presence of UDPGA by UPLC/MS/ESI analysis; type: ADME; settings: read-out: Stability
[16] = Drug metabolism in human liver microsomes assessed as UGT mediated compound […] by measuring parent compound remaining at 5 uM after 30 mins in presence of UDPGA by UPLC/MS/ESI analysis; type: ADME; settings: read-out: Stability
[17] = Drug metabolism in mouse liver microsomes assessed as CYP450 mediated compound […] by measuring parent compound remaining at 5 uM after 30 mins in presence of NADPH by UPLC/MS/ESI analysis; type: ADME; settings: read-out: Stability
[18] = Drug metabolism in human liver microsomes assessed as CYP450 mediated compound […] by measuring parent compound remaining at 5 uM after 30 mins in presence of NADPH by UPLC/MS/ESI analysis; type: ADME; settings: read-out: Stability

| SMILES | IC50 (Leishmania infantum) [µM] | IC50 [1] [µM] | IC50 (Plasmodium falciparum) [µM] | IC50 (Peritoneal macrophage) [µM] | IC50 [2] [µM] | IC50 (Trypanosoma cruzi) [µM] | further results |
| --- | --- | --- | --- | --- | --- | --- | --- |
| Cc1ccc(Nc2nc(N)nc(Nc3ccc(C#N)cc3)n2)cc1 | > 64 | > 64 | > 64 | > 64 | > 64 | > 64 |  |
| O=C(O)Cc1ccccc1Nc1c(Cl)cccc1Cl [DICLOFENAC] |  |  |  |  |  |  | Stability [3]: 28%; Stability [4]: 38%; Stability [5]: 30% |
| Cc1cc(F)cc(C)c1Nc1nc(N)nc(Nc2ccc(C#N)cc2)n1 | 9.5 | 23.7 | 8.3 | 32 | 7.9 | 7.9 |  |
| Cc1ccc(Oc2nc(N)nc(Nc3ccc(F)cc3)n2)cc1 | 32.5 | > 64 | > 64 | 32 | 0.4 | > 64 | remaining at 0.25 h, 5 µM [6]: 57%; remaining at 1 h [7]: 101%; Stability [3]: 104%; remaining at 0.25 h, 5 µM [8]: 107%; Stability [4]: 91%; remaining at 0.5 h ([9]; read-out: Stability): 94%; remaining at 1 h, 5 µM [10]: 113%; remaining at 1 h, 5 µM [11]: 94%; remaining at 24 h [12]: 95%; remaining at 0.25 h ([13]; read-out: Stability): 104%; Stability [5]: 110%; remaining at 1 h, 5 µM [14]: 10.5%; remaining at 0.25 h, 5 µM [15]: 96%; remaining at 0.5 h, 5 µM [16]: 105%; remaining at 0.5 h, 5 µM [17]: 28%; remaining at 0.5 h, 5 µM [18]: 99% |
| Nc1nc(Nc2ccc(F)cc2)nc(Nc2ccc(F)cc2)n1 | > 64 | > 64 | > 64 | > 64 | 2.8 | > 64 |  |
| Cc1ccc(Nc2nc(N)nc(Nc3ccc(C#N)cc3)n2)c(Cl)c1 | 50.8 | > 64 | 29.8 | > 64 | 7.7 | > 64 |  |
| CNc1nc(Nc2ccc(F)cc2)nc(Oc2c(C)cc(C)cc2C)n1 | 24 | > 64 | 20.2 | 32 | 10.9 | 7.8 |  |
| Cc1ccc(Oc2nc(N)nc(Nc3ccc(F)cc3)n2)c(Cl)c1 | 27.3 | > 64 | 51.7 | 32 | 0.5 | 7.8 | remaining at 0.25 h, 5 µM [6]: 25%; remaining at 1 h [7]: 117%; Stability [3]: 109%; remaining at 0.25 h, 5 µM [8]: 90%; Stability [4]: 108%; Stability ([9]; 0.5 h): 124%; remaining at 1 h, 5 µM [10]: 67%; remaining at 1 h, 5 µM [11]: 79%; remaining at 24 h [12]: 100%; Stability ([13]; 0.25 h): 121%; Stability [5]: 113%; remaining at 1 h, 5 µM [14]: 1.4%; remaining at 0.25 h, 5 µM [15]: 88%; remaining at 0.5 h, 5 µM [16]: 88%; remaining at 0.5 h, 5 µM [17]: 6%; remaining at 0.5 h, 5 µM [18]: 87% |
| CC/C(=C(\c1ccccc1)c1ccc(OCCN(C)C)cc1)c1ccccc1 [TAMOXIFEN] |  | 10.2 |  |  |  |  |  |
| Cc1cc(C)c(Oc2nc(N)nc(Nc3cc(F)cc(F)c3)n2)c(C)c1 | 8.1 | 4.4 | 17.4 | 8 | 1.3 | 2.3 |  |
| Cc1cc(C)c(Oc2ncnc(Nc3ccccc3)n2)c(C)c1 | 24 | 17.8 | 31.5 | 32 | 32.5 | 8.2 |  |
| Cc1cc(C)c(Oc2nc(N)nc(Nc3ccc(C(F)(F)F)cc3)n2)c(C)c1 | 8.1 | 6.5 | 8.8 | 8 | 6.9 | 2.4 |  |
| Cc1cc(C)c(Oc2nc(N)nc(Nc3ccc(Cl)cc3)n2)c(C)c1 | 8.1 | 6.4 | 26.6 | 8 | 1.5 | 3.1 |  |
